The text below walks through data of PubChem BioAssay.

What is called inhibition is the change of the read-out against control, counted positive when it falls.

Active and inactive are the calls of the source.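 How the source made its calls, unless noted: active means inhibition at or above 50% at 10 µM; inactive means inhibition below 50%.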

Assay [1] can be described thus: inhibitors of TNFa-induced NFkB p65 translocation, primary screen, imaging, HUVEC, MLSMR starter and 10KST1 sets (AID 438;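 active means inhibition above 20% together with a positive visual image hit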;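 further: compound added about 3h40 before a 20 min TNFalpha stimulation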;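 on inhibition: signal is the nuclear over cytoplasmic p65 intensity ratio per well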). The note with it: HUVEC TNFa-induced p65 nuclear translocation; cell count: measured here: nuclei count (cytotoxicity indicator), at 2.08 µM; inhibition: at 2 µM, stronger effect = higher value, 0% TNFa-plus-vehicle, 100% no-TNFa wells.
Assay [2] in a line: inhibitors of mutant huntingtin aggregation, primary screen, imaging, exon1htt(103Q)mCFP cells, high-content imaging (AID 483;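 active means visual image review flags a hit and inhibition of aggregation exceeds 20%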;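 further: compound exposure lasted 3 days before fixation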;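 on nuclei count: percent of the per-plate median nuclei count of sample wells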). The note with it: exon1htt(103Q)mCFP cell line, aggregate imaging, at 2 µM; inhibition of aggregation: stronger effect = higher value; nuclei count: measured here: cell count, toxicity.
Assay [3] can be described thus: inhibitors of E-selectin induction by TNFa, primary screen, imaging, HUVEC, immunofluorescence, MLSMR starter and 10KST1 sets (AID 487;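 active means visually confirmed hit in the image check and inhibition above 20%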;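 on inhibition: signal is fraction of cell area covered by stained E-selectin grains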;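 on nuclei count: 100% = median nuclei count of all wells on the same plate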). As to conditions: HUVEC TNFalpha-induced E-selectin immunofluorescence imaging, at 2 µM; inhibition: stronger effect = higher value; nuclei count: measured here: cell number, toxicity.
Assay [4] deals with Voltage-gated potassium channel subunit beta-2 (Rattus norvegicus) (UniProt P62483). The assay is described as follows: KvBeta enzyme negative modulators, primary screen, biochemical, NADPH fluorescence (AID 622;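 active means fluorescence slope higher than the sample average by over 3 SD, cut at about -0.22 in these data, passing the limit was not always enough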;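 further: slope of raw intensity against log time taken from 70 to 1610 s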). The note with it: recombinant KvBeta, 4-cyanobenzaldehyde reduction, at 10 µM, stronger effect = higher value.
For assay [5] the target is unchanged. The assay is described as follows: KvBeta positive modulators, primary screen, biochemical, NADPH fluorescence (AID 623;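 active means NADPH fluorescence slope more negative than the mean of all samples by about 3 SD, 99.7% confidence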;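 further: fluorescence intensity change per second fitted from 20 to 320 s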). The note with it: Recombinant KvBeta, NADPH fluorescence decrease slope, 10 min; at 10 µM; stronger effect = lower value.
Assay [6] deals with Muscarinic acetylcholine receptor M4 (Homo sapiens) (UniProt P08173). In words: compounds altering M4/GIRK thallium flux, either direction, primary screen, M4 allosteric agonist project, cell-based, HEK293 M4/GIRK, BTC-AM (AID 625;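 active means fluorescence slope after compound addition differing from the mean of all tested samples at 99.7% confidence, mostly higher but some lower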;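 further: thallium influx through GIRK channels coupled to M4 in HEK293 cells with BTC-AM dye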). The note with it: at 10 µM, actives lie on both sides. The essentials:
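System: HEK293 cells with M4 receptor and GIRK channels | Incubation: Cells overnight at 37 °C, BTC-AM loading 1 h, reads 2 min total | Technique: Kinetic BTC-AM fluorescence sampled at 1 Hz, 10 s pre-addition baseline | Measure: Post-addition slope, 15–24 s, of baseline-normalized fluorescence | Control set: Carbachol positive, DMSO negative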

Assay [7] is described as follows: inhibitors of Sendai virus-induced IRF3 signaling, primary screen, TLR/RLR signaling modifier project, cell-based, Sendai virus stimulus, luciferase, 10K MLSCN set (AID 602276).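 Further: firefly luciferase from ISG56 promoter only with Renilla not read in this screen; 0% = Sendai virus plus DMSO and 100% = medium plus DMSO without virus.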 As to conditions: HEK293 RL24 IRF3 luciferase reporter, at 10 µM, stronger effect = higher value.
Assay [8] is described as follows: inhibitors of poly I:C-induced TLR3 signaling, primary screen, cell-based, poly I:C stimulus, luciferase, 10K MLSCN set (AID 602277;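 active means inhibition of the reporter signal at or above 50%; inactive means inhibition below 50%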). The note with it: HEK293-TLR3 RL24 IRF3 luciferase reporter, at 10 µM, stronger effect = higher value.

Voltage-gated potassium channel subunit beta-2 (Rattus norvegicus), sequence (P62483 whole entry, looked up): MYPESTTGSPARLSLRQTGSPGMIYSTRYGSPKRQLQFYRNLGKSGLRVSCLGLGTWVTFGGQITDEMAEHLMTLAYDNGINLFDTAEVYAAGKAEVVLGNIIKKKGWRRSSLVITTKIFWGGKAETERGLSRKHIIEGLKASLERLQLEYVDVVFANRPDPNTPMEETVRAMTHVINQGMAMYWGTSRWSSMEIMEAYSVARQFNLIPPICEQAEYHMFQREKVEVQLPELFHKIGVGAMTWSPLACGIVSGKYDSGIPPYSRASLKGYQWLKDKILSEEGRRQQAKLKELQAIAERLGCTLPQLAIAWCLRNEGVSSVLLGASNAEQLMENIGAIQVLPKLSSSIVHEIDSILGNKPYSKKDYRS
Muscarinic acetylcholine receptor M4 (Homo sapiens), sequence (P08173 whole entry, looked up): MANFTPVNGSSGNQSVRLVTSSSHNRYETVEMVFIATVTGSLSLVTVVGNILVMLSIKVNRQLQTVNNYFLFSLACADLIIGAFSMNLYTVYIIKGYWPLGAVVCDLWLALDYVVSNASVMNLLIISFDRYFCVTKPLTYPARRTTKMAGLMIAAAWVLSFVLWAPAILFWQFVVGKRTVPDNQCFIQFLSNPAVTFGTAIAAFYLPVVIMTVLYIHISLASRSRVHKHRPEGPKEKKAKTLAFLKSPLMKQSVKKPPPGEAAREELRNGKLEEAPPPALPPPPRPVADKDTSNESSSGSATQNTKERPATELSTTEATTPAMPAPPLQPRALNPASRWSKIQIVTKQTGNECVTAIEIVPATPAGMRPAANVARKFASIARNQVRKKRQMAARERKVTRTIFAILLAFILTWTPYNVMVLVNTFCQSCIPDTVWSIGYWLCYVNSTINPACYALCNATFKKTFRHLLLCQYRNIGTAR

As for `CC1CCN(C(=O)Cn2c(=O)oc3ccccc32)CC1`, the cell count in assay [1] was found to be 322. In addition, the inhibition is -0.6% (inactive) in assay [1], -222% (inactive) in assay [3], -14.5% (inactive) in assay [7] and -12.5% (inactive) in assay [8]. In addition, the inhibition of aggregation in assay [2] was 15.4% (inactive). Further, the nuclei count in assay [2] stood at 100%; in assay [3], 104%. The fluorescence slope in assay [4] was -0.57 (inactive); in assay [6], 0.00554 (inactive). Moreover, the NADPH fluorescence slope in assay [5] is 4.8e-06 (inactive).
Turning to `CCOC(=O)N1CCC(NC(=O)c2ccc3nc(N4CCOCC4)sc3c2)CC1`, the cell count in assay [1] amounted to 585. In addition, the inhibition in assay [1] was 2.2% (inactive); in assay [3], 36% (inactive); in assay [7] it was 12.9% (inactive); in assay [8], 12.3% (inactive). For the same compound, the inhibition of aggregation in assay [2] is 0% (inactive). Besides, the values for the nuclei count in assay [2] and in assay [3] were 112% and 90.8%, respectively. The results for the fluorescence slope in assay [4] and in assay [6] were -0.591 (inactive) and 0.00698 (inactive), respectively. In addition, the NADPH fluorescence slope in assay [5] was 1.8e-05 (inactive).
In the case of `Nc1ncnc2nc(SCCN3CCCCC3)[nH]c12`, in assay [1], the cell count is 189. Moreover, the inhibition in assay [1] was -0.7% (inactive); in assay [3] it was -0.1% (inactive); in assay [7], 17.8% (inactive); in assay [8], 10.9% (inactive). The inhibition of aggregation in assay [2] was 5% (inactive). The values for the nuclei count in assay [2] and in assay [3] were 90.8% and 92.4%, respectively. Further, the fluorescence slope in assay [4] is -0.545 (inactive); in assay [6], 0.00574 (inactive). In addition, the NADPH fluorescence slope in assay [5] is -3.4e-05 (inactive).
With `CCOc1cc(C2C(C(=O)OC(C)C)=C(C)N=C3SCCC(=O)N32)ccc1OC(C)=O` (centres undefined), the cell count in assay [1] was 284. The inhibition in assay [1] was 5.8% (inactive); in assay [3], 1.9% (inactive); in assay [7], 11.7% (inactive); in assay [8], 24% (inactive). Also, in assay [2], the inhibition of aggregation was 8.8% (inactive). Further, the nuclei count in assay [2] and in assay [3] was 105% throughout. Also, the fluorescence slope in assay [4] is -0.42 (inactive); in assay [6] it was 0.00512 (inactive). Also, the NADPH fluorescence slope in assay [5] is -0.000412 (inactive).
Turning to `COc1ccc(Cn2c(=O)[nH]c3cc(C(=O)NCCCN4CCCC4)ccc3c2=O)cc1`, the cell count in assay [1] was 474. Besides, the inhibition in assay [1] was -5.2% (inactive); in assay [3], 30.4% (inactive); in assay [7], 11% (inactive); in assay [8], -6.33% (inactive). For the same compound, in assay [2], the inhibition of aggregation is 30.8% (inactive). Also, the results for the nuclei count in assay [2] and in assay [3] were 88.2% and 139%, respectively. The results for the fluorescence slope in assay [4] and in assay [6] were -0.26 (inactive) and 0.00648 (inactive), respectively. Also, in assay [5], the NADPH fluorescence slope was -1.4e-05 (inactive).
Consider `CC(=O)Nc1cccc(-c2nnc(-c3ccccc3)o2)c1`, for which the cell count in assay [1] is 378. For the same compound, the inhibition was 0.4% (inactive) in assay [1], -93.4% (inactive) in assay [3], -35.6% (inactive) in assay [7] and -134% (inactive) in assay [8]. For the same compound, in assay [2], the inhibition of aggregation is 4.1% (inactive). The values for the nuclei count in assay [2] and in assay [3] were 105% and 136%, respectively. Besides, the fluorescence slope was -0.582 (inactive) in assay [4] and 0.00721 (inactive) in assay [6]. For the same compound, the NADPH fluorescence slope in assay [5] is -3e-05 (inactive).
For the compound `COc1ccc(NC(=O)CCNC(=O)Cn2ccc3ccccc3c2=O)c(OC)c1`, the cell count in assay [1] stood at 707. The inhibition in assay [1] is -8.4% (inactive); in assay [3] it was -39.3% (inactive); in assay [7] it was 14.4% (inactive); in assay [8] it was 15.6% (inactive). Besides, in assay [2], the inhibition of aggregation is 22.3% (inactive). Also, the nuclei count was 101% in assay [2] and 115% in assay [3]. The fluorescence slope in assay [4] was -0.331 (inactive); in assay [6], 0.00839 (inactive). Also, the NADPH fluorescence slope in assay [5] is -5.9e-05 (inactive).
Take `COC(=O)Cn1cc(C(=O)c2cccs2)c2ccccc21`: the cell count in assay [1] was 220. Also, the inhibition was -21.4% (inactive) in assay [1], 4.3% (inactive) in assay [3], 14.1% (inactive) in assay [7] and 20.4% (inactive) in assay [8]. For the same compound, the inhibition of aggregation in assay [2] is 8.5% (inactive). For the same compound, the nuclei count amounted to 82.9% in assay [2] and 70.5% in assay [3]. Besides, the values for the fluorescence slope in assay [4] and in assay [6] were -0.554 (inactive) and 0.00685 (inactive), respectively. For the same compound, in assay [5], the NADPH fluorescence slope was -3.7e-05 (inactive).
With `Cc1ccccc1OCCN1C(=O)NC2(CCc3ccccc32)C1=O` (centres undefined), the cell count in assay [1] came out at 414. The inhibition in assay [1] is -18.4% (inactive); in assay [3], 8.5% (inactive); in assay [7], 12% (inactive); in assay [8] it was 4.56% (inactive). The inhibition of aggregation in assay [2] was 8.4% (inactive). For the same compound, the nuclei count in assay [2] worked out at 94.7%; in assay [3], 99.4%. For the same compound, the fluorescence slope in assay [4] was -0.297 (inactive); in assay [6], 0.00542 (inactive). For the same compound, the NADPH fluorescence slope in assay [5] was -1.6e-05 (inactive).
As for `Cc1ccc(OCC(=O)NCCN2CCCC2)cc1`, in assay [1], the cell count is 424. Further, the inhibition in assay [1] was 0% (inactive); in assay [3], -65.5% (inactive); in assay [7], 15.6% (inactive); in assay [8], 28% (inactive). The inhibition of aggregation in assay [2] is 5% (inactive). The results for the nuclei count in assay [2] and in assay [3] were 101% and 102%, respectively. In addition, the fluorescence slope in assay [4] is -0.404 (inactive); in assay [6] it was 0.00568 (inactive). Also, the NADPH fluorescence slope in assay [5] is -0.000132 (inactive).
With `CCN(CC)c1ccc(CNc2ccc(Br)cn2)cc1`, the cell count in assay [1] was 388. For the same compound, the inhibition is -2.4% (inactive) in assay [1], -74.6% (inactive) in assay [3], -41.1% (inactive) in assay [7] and -92.7% (inactive) in assay [8]. Also, the inhibition of aggregation in assay [2] was -13.8% (inactive). Also, the nuclei count worked out at 101% in assay [2] and 122% in assay [3]. Further, the values for the fluorescence slope in assay [4] and in assay [6] were -0.546 (inactive) and 0.00212 (inactive), respectively. Further, the NADPH fluorescence slope in assay [5] was -0.000144 (inactive).
For `CCOc1ccc(-n2c(=O)cc(N3CCN(c4ccccc4)CC3)[nH]c2=O)cc1`, the cell count in assay [1] stood at 542. The inhibition in assay [1] is -4.4% (inactive); in assay [3] it was -40.5% (inactive); in assay [7] it was 12.1% (inactive); in assay [8] it was 11.2% (inactive). In addition, in assay [2], the inhibition of aggregation was -3.5% (inactive). For the same compound, the nuclei count in assay [2] was 87.1%; in assay [3], 108%. Also, the fluorescence slope was -0.411 (inactive) in assay [4] and 0.00553 (inactive) in assay [6]. Besides, the NADPH fluorescence slope in assay [5] was -1.6e-05 (inactive).
Regarding `COCCCNC(=O)c1ccc2c(c1)OCO2`, in assay [1], the cell count turned out to be 391. Also, the inhibition is 1.4% (inactive) in assay [1], -36.4% (inactive) in assay [3], -10.8% (inactive) in assay [7] and -37.6% (inactive) in assay [8]. Further, the inhibition of aggregation in assay [2] is 0.6% (inactive). Besides, the nuclei count in assay [2] turned out to be 107%; in assay [3] it was 108%. Further, the fluorescence slope in assay [4] is -0.567 (inactive); in assay [6] it was 0.00354 (inactive). Further, the NADPH fluorescence slope in assay [5] was -9.1e-05 (inactive).
For the compound `Cc1ccc(CCNC(=O)C2CCN(S(=O)(=O)c3cccc4nsnc34)CC2)cc1`, the cell count in assay [1] turned out to be 644. The inhibition is 5.2% (inactive) in assay [1], -129% (inactive) in assay [3], 0.47% (inactive) in assay [7] and -16.3% (inactive) in assay [8]. Moreover, the inhibition of aggregation in assay [2] was -9.1% (inactive). In addition, the nuclei count in assay [2] amounted to 96.4%; in assay [3], 158%. Besides, the values for the fluorescence slope in assay [4] and in assay [6] were -0.461 (inactive) and 0.00736 (inactive), respectively. Moreover, in assay [5], the NADPH fluorescence slope was 0.000103 (inactive).
